Screening data: PubChem, Broad Institute
PGC1a acetyl up: raises PGC1a acetylation signal in U2OS cells. U2OS PGC1a acetylation AlphaScreen, overnight. activation, % at 15.6 µM. 350,000 tested, 0.21% active. AID 651723;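 active = every replicate reaching activation of at least 50%, whatever the mean replicate activation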;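 note: hits raise the AlphaScreen acetylation signal above neutral controls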
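Test system: U2OS cells expressing flag-PGC1a plus GCN5; Amount: 7000 U2OS cells per well; Compound: single test concentration per compound; Incubation: compound overnight at 37 °C, each detection step 1 h RT; Signal: AlphaScreen lysate read.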
* = called active by the depositor. The sample as a whole holds a higher share of hits than the screen did.

SMILES | PGC1a acetyl up
O=C(N/N=C/C(Br)=C/c1ccccc1)c1ccccc1F | 57*
O=C(CNc1cccc([N+](=O)[O-])c1)N/N=C/c1ccc([N+](=O)[O-])o1 | 92*
Cc1ccc(-n2c(SCC(N)=O)nnc2-c2ccc(S(=O)(=O)N3CCCCC3)cc2)c(C)c1 | 63*
COc1ccccc1OCCn1cc(/C=N/NC(=O)c2ccncc2)c2ccccc21 | -50
CC(C(=O)N1CCc2ccccc2C1)N(c1ccccc1)S(C)(=O)=O (configuration not stated) | -51
CN(CC(=O)NCC1CCCO1)S(=O)(=O)c1cc(Cl)ccc1Cl (configuration not stated) | -48
Cc1ccc(-c2nn(C)c(=O)c3ccccc23)cc1S(=O)(=O)NCCN(C)C | -42
O=C(O)c1cc(-c2ccc3c(c2)OCO3)nc2ccccc12 | 93*
C[C@H](NC(=O)C[C@H]1C[C@@H]2c3cc(NC(=O)Nc4ccc(C(F)(F)F)cc4)ccc3O[C@@H]2[C@@H](CO)O1)c1ccccc1 | -44
O=C(Nc1ccc(C(F)(F)F)cc1)N1C[C@@H]2N[C@H](C1)C2c1ccc(-c2ccccc2)cc1 (some centres not stated) | -43
C=CCNc1nnc(SC2CC(=O)N(c3ccc(OC)cc3)C2=O)s1 (configuration not stated) | 75*
COC1(C)CN(Cc2ccccc2Br)[C@H](/C=C/c2ccccc2)[C@H](Cc2ccccc2)O1 (some centres not stated) | -51
CSc1ncccc1C(=O)N1CCN(C(=O)c2ccccc2)CC1 | -44
O=C(Nc1cccc(S(=O)(=O)N2CCOCC2)c1)c1ccco1 | 67*
Cc1cnc(NC(=O)c2nn(C)cc2[N+](=O)[O-])s1 | 131*
CN(C)CC(C(=O)c1ccccc1)c1ccccc1 (configuration not stated) | -139
COc1ccc(/C=N/NC(=O)c2ccn[nH]2)cc1CN1CCOCC1 | -43
CCC(=O)Nc1ccc(C(=O)Cn2ncc(Cl)c(Cl)c2=O)cc1 | 265*
O=C(Nc1ccc(F)cc1)c1sc2cc(C(F)(F)F)cnc2c1-c1cccs1 | -114
C[C@H]1CCCCO[C@H](CN(C)C(=O)Nc2cccc3ccccc23)[C@@H](C)CN([C@@H](C)CO)C(=O)c2cc(N(C)C)ccc2O1 | 65*
COCCNC(=O)CN1CCC(NC(=O)C(C)(C)C)CC1 | -45
Cc1cc(C)nc(SCC(=O)OCN2C(=O)c3ccccc3C2=O)n1 | 67*
C[C@@H]1CN([C@@H](C)CO)C(=O)c2ccccc2-c2ccccc2CO[C@@H]1CN(C)C(=O)Nc1cccc(Cl)c1Cl | -41
COc1cccc(-c2ccc(C3[C@@H]4CN(Cc5cccc(F)c5)C[C@H]3N4)cc2)c1 (some centres not stated) | -97
Cc1c(Nc2cc(Cl)c3nonc3c2[N+](=O)[O-])c(=O)n(-c2ccccc2)n1C | -40
SMILES | PGC1a acetyl up
Clc1ccc(CSc2nnc(-c3cccnc3)n2Cc2ccco2)c(Cl)c1 | 74*
O=C(COC(=O)c1cc[n+]([O-])cc1)Nc1cccc(Cl)c1Cl | -48
Cc1cccc(C)c1NC(=O)CS(=O)CC(=O)Nc1ccc(F)cc1F (configuration not stated) | 57*
O=CNc1ccc2c(c1)Cc1cc([N+](=O)[O-])ccc1-2 | 54*
COc1ccc(NC(=O)C(Cl)=C(Cl)Cl)cn1 | 101*
COCC#Cc1ccc2c(c1)O[C@H](CN(C)C(=O)CN(C)C)[C@@H](C)CN([C@@H](C)CO)S2(=O)=O | -58
Cc1ccc(O)c(/C=N/NC(=O)CN2CCCC2)c1 | -84
Cn1cccc1C(=O)OCC(=O)Nc1ccc2c(c1)CCC2 | 83*
Cc1ccccc1OCC(O)CNC1CCC(NCC(O)COc2ccccc2C)CC1 (configuration not stated) | 88*
C[C@H](CO)N1C[C@H](C)[C@@H](CN(C)CC2CCCCC2)Oc2c(NC(=O)c3nc4ccccc4s3)cccc2C1=O | -55
CC(=O)Nc1ccc(C(=O)OC2CCOC2=O)cc1 (configuration not stated) | -47
CCCCCC(=O)N1C[C@H](n2cc(-c3ccc(F)cc3)nn2)[C@@H](O)C[C@@H]1c1ccc(C)cc1 | -67
FC(F)(F)c1ccc(Cl)c(-n2c(-c3cc(-c4ccco4)[nH]n3)n[nH]c2=S)c1 | -43
Cc1ccc(S(=O)(=O)N2C[C@@H]3N[C@H](C2)[C@@H]3c2ccc(-c3cccc(C)c3)cc2)cc1 | 66*
Cc1ccc(-c2csnn2)cc1 | -51
O=C(Cn1cc(C(=O)c2cccs2)c2ccccc21)NCC1CCCO1 (configuration not stated) | 86*
CCc1nnc(N/N=C/c2c(Cl)cccc2Cl)n1N | -64
Cc1ccccc1C(=O)Nc1ccc(C(=O)O)cc1NC(=O)c1ccccc1C | -41
Cc1ccc(S(=O)(=O)NC2=NCCCCC2)cc1 | -46
CC(C)CCC1=NN(C(=O)c2ccco2)C(O)(C(F)(F)F)C1 (configuration not stated) | -44
O=C1Nc2ccccc2N=C(c2ccccc2)C1N(Cc1ccc(F)cc1)C(=O)c1cccnc1 (configuration not stated) | -41
CCCSc1nnc(Sc2nnnn2-c2ccccc2)s1 | 84*
C=CCN=C1S/C(=C/c2ccc([N+](=O)[O-])cc2)C(=O)N1CC=C | -42
CC(NS(=O)(=O)c1ccccc1Cl)C1CC2CCC1C2 (configuration not stated) | 102*
